Drawing on ChEMBL document CHEMBL1151455, “Increased macrolide resistance of Mycoplasma pneumoniae in pediatric patients with community-acquired pneumonia” (2008), this text covers MIC50, MIC90 and MIC for eight molecules.

In general, MIC50 refers to the lowest concentration that inhibits either 50% of growth or 50% of the strains tested, depending on the study. Higher therefore signals lower susceptibility. The MIC90 is an inhibitory concentration at the 90% level, which refers to growth in some studies and to a panel of isolates in others. A low value points to higher susceptibility. What is called MIC is the smallest concentration in the dilution series that meets the test's criterion for growth inhibition. The low end stands for a more susceptible organism, the high end for a less susceptible organism.

Common to all, as to assay type: functional
Assay [1] deals with Mycoplasmoides pneumoniae. Put plainly: Antimicrobial activity against macrolide-susceptible Mycoplasma pneumoniae isolated from pediatric patients with community-acquired pneumonia after 10 to 14 days by microdilution method. The essentials:
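Pediatric CAP nasopharyngeal isolates, cultured in PPLO broth from real-time PCR-positive samples; strain M129 as control. Broth microdilution in PPLO broth: inoculum estimated at 10^5 CFU/ml added 1:10 to serially diluted antibiotic. Incubated aerobically at 37°C for 10–14 days, until the antibiotic-free growth control changed colour. MIC taken as lowest concentration preventing colour change; MIC50/MIC90 and range reported.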
On the technique in general: In broth dilution the organism is exposed to a series of concentrations in liquid medium.

Assay [2] concerns Mycoplasmoides pneumoniae. In words: Antimicrobial activity against macrolide-resistant Mycoplasma pneumoniae harboring A2063G transition in domain V of 23S rRNA isolated from pediatric patients with community-acquired pneumonia after 10 to 14 days by microdilution method. An outline of the steps:
(§1)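 Clinical isolates cultured from PCR-positive pediatric nasopharyngeal samples in PPLO broth; resistance mutation identified by full-length 23S rRNA gene sequencing. Broth microdilution in PPLO broth containing serially diluted antibiotics, inoculum estimated at 10^5 CFU/ml in culture. Incubated aerobically at 37°C for 10 to 14 days until the antibiotic-free control changed colour. MIC was the lowest concentration preventing the colour change. Strain M129 served as control.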

Assay [3] deals with Mycoplasmoides pneumoniae. Put plainly: Antimicrobial activity against macrolide-resistant Mycoplasma pneumoniae harboring A2064G transition in domain V of 23S rRNA isolated from pediatric patients with community-acquired pneumonia after 10 to 14 days by microdilution method. An outline of the steps:
as §1

≈ marks a conversion by molar mass, not a printed value. Where only a bound is given, the exact number is not on record here.

For the molecule `CC[C@H]1OC(=O)[C@H](C)[C@@H](O[C@H]2C[C@@](C)(OC)[C@@H](O)[C@H](C)O2)[C@H](C)[C@@H](O[C@@H]2O[C@H](C)C[C@H](N(C)C)[C@H]2O)[C@](C)(O)C[C@@H](C)CN(C)[C@H](C)[C@@H](O)[C@]1(C)O` [AZITHROMYCIN], the MIC50 in assay [1] came out at 0.00049 µg/mL (≈ 0.000654 µM); in assay [2], 32 µg/mL (≈ 42.7 µM); in assay [3] it was 32 µg/mL (≈ 42.7 µM). The MIC90 in assay [1] is 0.00098 µg/mL (≈ 0.00131 µM); in assay [2], 64 µg/mL (≈ 85.4 µM); in assay [3] it was 64 µg/mL (≈ 85.4 µM).
Take `CC[C@H]1OC(=O)[C@H](C)[C@@H](O[C@H]2C[C@@](C)(OC)[C@@H](O)[C@H](C)O2)[C@H](C)[C@@H](O[C@@H]2O[C@H](C)C[C@H](N(C)C)[C@H]2O)[C@](C)(OC)C[C@@H](C)C(=O)[C@H](C)[C@@H](O)[C@]1(C)O` [CLARITHROMYCIN]: the MIC50 in assay [1] came to 0.0039 µg/mL (≈ 0.00521 µM); in assay [2], 64 µg/mL (≈ 85.6 µM); in assay [3], 64 µg/mL (≈ 85.6 µM). Besides, the MIC90 is 0.0078 µg/mL (≈ 0.0104 µM) in assay [1], greater than 64 µg/mL in assay [2] and 64 µg/mL (≈ 85.6 µM) in assay [3].
As to `CC[C@H]1OC(=O)[C@H](C)[C@@H](O[C@H]2C[C@@](C)(OC)[C@@H](O)[C@H](C)O2)[C@H](C)[C@@H](O[C@@H]2O[C@H](C)C[C@H](N(C)C)[C@H]2O)[C@](C)(O)C[C@@H](C)C(=O)[C@H](C)[C@@H](O)[C@]1(C)O` [ERYTHROMYCIN], the figures for the MIC50 in assay [1], in assay [2] and in assay [3] were 0.0078 µg/mL (≈ 0.0106 µM), 64 µg/mL (≈ 87.2 µM) and greater than 64 µg/mL, respectively. For the same molecule, the MIC90 in assay [1] was 0.0156 µg/mL (≈ 0.0213 µM); in assay [2], greater than 64 µg/mL; in assay [3], greater than 64 µg/mL. This molecule also had an MIC in assay [3] of no less than 64 µg/mL.
On to `CO[C@@H]1[C@@H](O[C@@H]2O[C@H](C)[C@@H](O[C@H]3C[C@@](C)(O)[C@@H](OC(=O)CC(C)C)[C@H](C)O3)[C@H](N(C)C)[C@H]2O)[C@@H](CC=O)C[C@@H](C)[C@@H](O)/C=C/C=C/C[C@@H](C)OC(=O)C[C@H]1OC(C)=O` [JOSAMYCIN], for which the MIC50 stood at 0.0313 µg/mL (≈ 0.0378 µM) in assay [1], 8 µg/mL (≈ 9.66 µM) in assay [2] and 64 µg/mL (≈ 77.3 µM) in assay [3]. Moreover, the MIC90 in assay [1] is 0.0625 µg/mL (≈ 0.0755 µM); in assay [2], 16 µg/mL (≈ 19.3 µM); in assay [3] it was greater than 64 µg/mL.
On to `C[C@H]1COc2c(N3CCN(C)CC3)c(F)cc3c(=O)c(C(=O)O)cn1c23.C[C@H]1COc2c(N3CCN(C)CC3)c(F)cc3c(=O)c(C(=O)O)cn1c23.O` [LEVOFLOXACIN], for which the MIC50 came out at 0.5 µg/mL in assay [1], 1 µg/mL in assay [2] and 1 µg/mL in assay [3]. Moreover, the MIC90 in assay [1], in assay [2] and in assay [3] was 1 µg/mL throughout.
As to `CN(C)c1ccc(O)c2c1C[C@H]1C[C@H]3[C@H](N(C)C)C(O)=C(C(N)=O)C(=O)[C@@]3(O)C(O)=C1C2=O` [MINOCYCLINE], the MIC50 in assay [1], in assay [2] and in assay [3] was 0.5 µg/mL (≈ 1.09 µM) each time. Besides, the MIC90 in assay [1], in assay [2] and in assay [3] was 1 µg/mL (≈ 2.19 µM) in each case.
Regarding `CCCC(=O)O[C@H]1[C@H](C)O[C@@H](O[C@H]2[C@H](N(C)C)[C@@H](O)[C@H](O[C@H]3[C@@H](CC=O)C[C@@H](C)[C@@H](O)/C=C/C=C/C[C@@H](C)OC(=O)C[C@@H](O)[C@@H]3OC)O[C@@H]2C)C[C@@]1(C)OC(=O)CC` [ROKITAMYCIN], the MIC50 in assay [1] was 0.0156 µg/mL (≈ 0.0188 µM); in assay [2], 0.125 µg/mL (≈ 0.151 µM); in assay [3] it was 16 µg/mL (≈ 19.3 µM). In addition, the MIC90 in assay [1] turned out to be 0.0156 µg/mL (≈ 0.0188 µM); in assay [2], 0.25 µg/mL (≈ 0.302 µM); in assay [3] it was 16 µg/mL (≈ 19.3 µM).
On to `CC[C@H]1OC(=O)[C@H](C)C(=O)[C@H](C)[C@@H](O[C@@H]2O[C@H](C)C[C@H](N(C)C)[C@H]2O)[C@](C)(OC)C[C@@H](C)C(=O)[C@H](C)[C@H]2N(CCCCn3cnc(-c4cccnc4)c3)C(=O)O[C@]12C` [TELITHROMYCIN], for which the MIC50 in assay [1] came out at 0.00098 µg/mL (≈ 0.00121 µM); in assay [2] it was 32 µg/mL (≈ 39.4 µM); in assay [3], 4 µg/mL (≈ 4.93 µM). For the same molecule, the MIC90 in assay [1] was 0.00195 µg/mL (≈ 0.0024 µM); in assay [2], 64 µg/mL (≈ 78.8 µM); in assay [3] it was 16 µg/mL (≈ 19.7 µM).
